A short description of one assay: Cytotoxicity against human 786-O cells assessed as growth inhibition by MTS assay. Type of assay: functional, cell-based. The note with it: 786-0. Summed up:
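Cells seeded at 2 × 10³/well in complete medium; after 24 h, serial doses 0.05−100 μM or DMSO vehicle in medium with 2% FBS for 3 days, medium with fresh compound replaced every 2 days. Viability by MTS reduction to formazan, read as 492/620 nm absorbance ratio; IC50 derived. Cells checked mycoplasma-free by Hoechst method.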
(In general: Tetrazolium assays rely on reduction of a dye to a coloured formazan, in cell work by metabolically active cells.)
One may read the IC50 as the concentration that inhibits the measured activity by half. For the compound `CCO[C@H](CNC(=O)c1[nH]c(Br)c(Br)c1Br)c1cc(Br)c(O)c(Br)c1`, the IC50 result is on record as “Not Active”. Same read-out and setting: under `O=C1N[C@H](O)[C@H](c2c(Br)[nH]c3ccc(Br)cc23)n2c(Br)c(Br)c(Br)c21` stands “Not Active”; under `O=c1c2c(Br)c(Br)cn2c(-c2cc(Br)c(O)c(Br)c2)cn1-n1cc(-c2cc(Br)c(O)c(Br)c2)n2c(Br)c(Br)cc2c1=O`, “Not Active”; under `O=C(NC[C@@H](O)c1cc(Br)c(O)c(Br)c1)c1[nH]cc(Br)c1Br`, “Not Active”. The same measure, in the same setting: under `O=C(NC[C@@H](O)c1cc(Br)c(O)c(Br)c1)c1[nH]c(Br)c(Br)c1Br` stands “Not Active”; under `O=C(NC[C@@H](O)c1cc(Br)c(O)c(Br)c1)c1cc(Br)c(Br)[nH]1`, “Not Active”.

The assay is the same for the next values; noted with them: Homo sapiens, 786-0; read-out: IC50.
As for `CO[C@H]1NC(=O)c2c(Br)c(Br)c(Br)n2[C@H]1c1c(Br)[nH]c2ccc(Br)cc12`, the IC50 came to 7.8 µM.

Take `COc1cccc2c1C(=O)c1c(O)c3c(c(O)c1C2=O)C[C@@](O)(C(=O)CO)C[C@@H]3O[C@H]1C[C@H](N)[C@H](O)[C@H](C)O1` [DOXORUBICIN]: the IC50 turned out to be 0.13 µM.

As to `O=c1[nH]cc(-c2c(Br)[nH]c3ccc(Br)cc23)n2c(Br)c(Br)c(Br)c12`, the IC50 turned out to be 27 µM. On the same count and under the same terms, then `COc1ccc(C(=O)C(NC(=O)c2cc(Br)c(Br)[nH]2)OC)cc1Br` (stereo unspecified), with 100 µM. As for `O=C(NCCc1c(Br)[nH]c2cc(Br)cc(O)c12)c1cc(Br)c(Br)[nH]1`, the half-maximal inhibitory concentration (IC50) came out at 15.1 µM.

The values are drawn from ChEMBL document CHEMBL3286344, “Bromopyrrole alkaloids isolated from the Patagonian bryozoan Aspidostoma giganteum” (J Nat Prod, 2014).
